Assay results taken from ChEMBL document CHEMBL1240335, “Integrating high-content screening and ligand-target prediction to identify mechanism of action” (Nat Chem Biol, 2008).
Calls of active or inactive are those of the source. No cut-off for these calls is given here.

How the values were obtained:
Assay type in all cases: functional, cell-based
HeLa [1] = assay: Cytotoxicity against human HeLa cells assessed as inhibition of DNA replication by imaging analysis
In short: (§1)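 HeLa cells (2,000 per well, DMEM with 10% FBS) were plated overnight, then treated with compound at 10 μM final for 20 h at 37 °C, in duplicate. Cells were pulsed 40 min with 500 nM EdU and fixed in 3.7% paraformaldehyde. Replication was read by rhodamine-azide click labelling, mitosis by anti-phosphohistone H3 Ser10/Cy5, and DNA by Hoechst. Automated 10× imaging scored ≥500 cells per well.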

HeLa [2] = assay: Inhibition of mitosis in human HeLa cells by imaging analysis; in short: as §1
HeLa [3] = assay: Induction of cell cycle arrest in human HeLa cells assessed as accumulation at G1 arrest at 10 uM after 20 hrs by Hoescht 33342 staining
In short: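 HeLa cells plated at 2,000 per well in DMEM with 10% FBS and penicillin/streptomycin, grown overnight, then treated at a final 10 μM (diluted from 10 mM DMSO stock) for 20 h at 37 °C in duplicate. Pulsed 40 min with 500 nM EdU, fixed in 3.7% paraformaldehyde, stained with Hoechst 33342, anti-phosphoH3 Ser10 and rhodamine-azide. Imaged by automated microscopy at 10×; ≥500 cells scored per well.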

SMILES	inhibition (HeLa [1])	inhibition (HeLa [2])	Activity (HeLa [3])
C[C@@H]1C[C@@H]([C@H](O)CC2CC(=O)NC(=O)C2)C(=O)[C@@H](C)C1	Active	Active	–
C[C@@H]1O[C@@H](O[C@H]2C[C@@H](O)[C@]3(CO)[C@H]4[C@H](O)C[C@]5(C)[C@@H](C6=CC(=O)OC6)CC[C@]5(O)[C@@H]4CC[C@]3(O)C2)[C@H](O)[C@H](O)[C@H]1O	Active	Active	–
CC(=O)[C@H]1CC[C@H]2[C@@H]3CCC4=CC(=O)CC[C@]4(C)[C@H]3CC[C@]12C	Active	Active	–
CC(C)[C@H]1CC[C@@](O)(CCl)[C@H]2C(=O)OCC(C(=O)O)=C[C@H]12	–	–	Active
CCC(=O)O[C@]1(C(=O)CCl)[C@@H](C)C[C@H]2[C@@H]3CCC4=CC(=O)C=C[C@]4(C)[C@@]3(F)[C@@H](O)C[C@@]21C	Active	Active	–
CCCCCC[C@H]1CC[C@@](O)([C@@](C)(O)C(=O)N[C@@H]2C(=O)N3NCCC[C@@H]3C(=O)N(O)[C@@H](COC)C(=O)NCC(=O)N3NCCC[C@H]3C(=O)N(O)[C@H](C)C(=O)O[C@H]2C)OC1C (some centres undefined)	–	–	Active
COC[C@H]1C(=O)NCC(=O)N2NCCC[C@H]2C(=O)N(O)[C@H](C)C(=O)O[C@@H](C(C)C)[C@H](NC(=O)[C@](C)(O)[C@]2(O)CC[C@@H](CC(C)C)[C@H](C)O2)C(=O)N2NCCC[C@@H]2C(=O)N1O	–	–	Active
C[C@H]1O[C@@H](O[C@H]2[C@@H](O)C[C@H](O[C@H]3[C@@H](O)C[C@H](O[C@H]4CC[C@@]5(C)[C@H](CC[C@@H]6[C@@H]5C[C@@H](O)[C@]5(C)[C@@H](C7=CC(=O)OC7)CC[C@]65O)C4)O[C@@H]3C)O[C@@H]2C)C[C@H](O)[C@@H]1O	Active	Active	–
C#C[C@]1(O)CC[C@H]2[C@@H]3CCC4=Cc5oncc5C[C@]4(C)[C@H]3CC[C@@]21C	Active	Active	–
C[C@]12CC[C@H](O)C[C@H]1CC[C@@H]1[C@@H]2CC[C@]2(C)[C@@H](C3=CC(=O)OC3)CC[C@]12O	Active	Active	–
CC[C@H]1CN2CCc3cc(OC)c(OC)cc3[C@@H]2C[C@@H]1C[C@H]1NCCc2cc(OC)c(OC)cc21	Active	Active	–
C[C@]12C=CC(=O)C=C1CC[C@H]1[C@@H]3C[C@@H](O)[C@](O)(C(=O)CO)[C@@]3(C)C[C@H](O)[C@@]12F	Active	Active	–
C[C@@H]1C[C@H]2[C@@H]3CCC4=CC(=O)C=C[C@]4(C)[C@@]3(F)[C@@H](O)C[C@]2(C)[C@@]1(O)C(=O)CO	Active	Active	–
CC1=C2O[C@]3(O)C=C2C(=C(O)C1=O)[C@@H]1O[C@H](CC[C@H](C)/C=C(\C)C[C@@H](C)C[C@@H]3C)[C@H](C)[C@H](O)[C@H]1C	–	–	Active
